In ChEMBL document CHEMBL1122845, “Inhibitors of blood platelet aggregation. Effects of some 1,2-benzisothiazol-3-ones on platelet responsiveness to adenosine diphosphate and collagen” (J Med Chem, 1985):

Legend:
Cavia porcellus [1] = assay: The compound was tested ex vivo at a dose of 0.15 mmol/kg for ADP induced platelet aggregation in guinea pig
Rattus norvegicus [2] = assay: The compound was tested ex vivo at a dose of 0.15 mmol/kg for ADP induced platelet aggregation in rat
Cavia porcellus [3] = assay: The compound was tested ex vivo at a dose of 0.15 mmol/kg for collagen induced platelet aggregation in guinea pig; format: functional
In short: (§1)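 Male rats (~200 g) or guinea pigs (~300 g), overnight fasted, n=5-10, received compound orally in 1% methylcellulose (5 mL/kg); vehicle-only controls. After 2 h, CO2 kill and vena cava blood into citrate (102 mM rat, 129 mM guinea pig). PRP set to 800000/µL (rat) or 500000/µL (guinea pig). Collagen EC50 (response of 50 mm; max 50 µg/mL) interpolated from a log plot. Dose ratio = treated/control mean EC50; t-test. Pooled PRP sometimes used.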

Rattus norvegicus [4] = assay: The compound was tested ex vivo at a dose of 0.15 mmol/kg for collagen induced platelet aggregation in rat; format: functional
In short: as §1

Cavia porcellus [5] = assay: The compound was tested ex vivo at a dose of 0.08 mmol/kg for collagen induced platelet aggregation in guinea pig; format: functional
In short: as §1

Rattus norvegicus [6] = assay: The compound was tested ex vivo at a dose of 0.08 mmol/kg for ADP induced platelet aggregation in rat; format: functional
In short: (§2)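 Fasted male rats (~200 g) or guinea pigs (~300 g), n=5-10, dosed orally (5 mL/kg) in 1% methylcellulose; methylcellulose alone as control. Killed with CO2 after 2 h. Vena cava blood citrated (102 mM rat, 129 mM guinea pig); PRP adjusted to 800000/µL (rat) or 500000/µL (guinea pig). EC25 for first-phase ADP aggregation (max 8 µM) interpolated from two 2-fold-spaced ADP levels. Dose ratio = treated/control mean EC25; Student's t-test. Some groups tested as pooled PRP.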

Rattus norvegicus [7] = assay: The compound was tested ex vivo at a dose of 0.15 mmol/kg for collagen induced platelet aggregation in rat
Rattus norvegicus [8] = assay: The compound was tested ex vivo at a dose of 0.04 mmol/kg for collagen induced platelet aggregation in rat; format: functional
In short: as §1

Rattus norvegicus [9] = assay: The compound was tested ex vivo at a dose of 0.04 mmol/kg for ADP induced platelet aggregation in rat; format: functional
In short: as §2

Cavia porcellus [10] = assay: The compound was tested ex vivo at a dose of 0.15 mmol/kg for ADP induced platelet aggregation in guinea pig; format: functional
In short: as §2

Cavia porcellus [11] = assay: The compound was tested ex vivo at a dose of 0.08 mmol/kg for ADP induced platelet aggregation in guinea pig; format: functional
In short: as §2

Cavia porcellus [12] = assay: The compound was tested ex vivo at a dose of 0.02 mmol/kg for collagen induced platelet aggregation in guinea pig; format: functional
In short: as §1

Homo sapiens = species on record: Homo sapiens; assay: In vitro inhibitory activity against human platelet aggregation in the presence of collagen; format: functional
In short: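 Aggregation measured photometrically in human citrated PRP (350000 platelets/µL, stirred at 1100 rpm). Compound or saline preincubated 3 min at 37 °C. Collagen at a just-maximal level chosen for each sample (typically 0.7-1.4 µg/mL). Maximum increase in light transmission measured. IC50 = concentration giving 50% inhibition.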

Cavia porcellus [13] = assay: The compound was tested ex vivo at a dose of 0.04 mmol/kg for ADP induced platelet aggregation in guinea pig
Rattus norvegicus [14] = assay: The compound was tested ex vivo at a dose of 0.08 mmol/kg for collagen induced platelet aggregation in rat; format: functional
In short: as §1

Cavia porcellus [15] = assay: The compound was tested ex vivo at a dose of 0.04 mmol/kg for ADP induced platelet aggregation in guinea pig; format: functional
In short: as §2

Structure (SMILES)	Activity (Cavia porcellus [1])	Activity (Rattus norvegicus [2])	collagen EC50 dose ratio (treated/control) (Cavia porcellus [3])	Activity (Rattus norvegicus [4])	Activity (Cavia porcellus [5])	Activity (Rattus norvegicus [6])	Activity (Rattus norvegicus [7])	Activity (Cavia porcellus [3])	Activity (Rattus norvegicus [8])	Activity (Rattus norvegicus [9])	Activity (Cavia porcellus [10])	Activity (Cavia porcellus [11])	Activity (Cavia porcellus [12])	IC50 (Homo sapiens) [µM]	Activity (Cavia porcellus [13])	Activity (Rattus norvegicus [14])	Activity (Cavia porcellus [15])
CCN(CC)CCn1sc2cc(OC)c(OC)cc2c1=O	1.1	2.2	>47	1.5													
O=C1C(CC[S+]([O-])c2ccccc2)C(=O)N(c2ccccc2)N1c1ccccc1 (stereo not drawn) [SULFINPYRAZONE]				1.1	6.2	1.2	1.2	3.2	1.3	1	1.1	1.6	2.9	870	1.1	1.8	1.1
